# Assay results collected from several papers.
# Each line is one published result; the experiments were not run side by side.
# Organism: Mycolicibacterium smegmatis
# Effect on: microbial growth
Compound,method,strain,time,MIC
CO[C@H]1/C=C/O[C@@]2(C)Oc3c(C)c(O)c4c(O)c(c(/C=N/N5CCN(C)CC5)c(O)c4c3C2=O)NC(=O)/C(C)=C\C=C\[C@H](C)[C@H](O)[C@@H](C)[C@@H](O)[C@@H](C)[C@H](OC(C)=O)[C@@H]1C,,,,2 µg/mL
CC1(C)S[C@@H]2[C@H](NC(=O)[C@H](N)c3ccccc3)C(=O)N2[C@H]1C(=O)O,resazurin,MC^2155,24 h,50 µg/mL
C/C(=N\NC(=N)N)c1cccc(/C(C)=N/NC(=N)N)c1,,MC2155,,15.6 to 31.3 µM
CC(C)CC=CC=CC(=O)NC(CC(N)=O)C(=O)NC1C(=O)NC(c2ccc(O)cc2)C(=O)NC(CCCN)C(=O)NC(C(C)O)C(=O)NC(c2ccc(O)cc2)C(=O)NC(c2ccc(O)cc2)C(=O)NC(C(C)O)C(=O)NC(Cc2ccccc2)C(=O)NC(CCCN)C(=O)NC(c2ccc(OC3OC(CO)C(O)C(O)C3OC3OC(CO)C(O)C(O)C3O)cc2)C(=O)NC(C(C)O)C(=O)NC(c2ccc(O)cc2)C(=O)NCC(=O)NC(CC(C)C)C(=O)NC(C)C(=O)NC(c2ccc(O)c(Cl)c2)C(=O)OC1C(N)=O (stereo not drawn),resazurin,ATCC607,72 h,3.25 µg/mL
NC[C@H]1O[C@@H](O[C@@H]([C@H](NCCCC(=O)NCc2ccc(N3CCC(Oc4ccc(OC(F)(F)F)cc4)CC3)cc2)C(N)=O)[C@H]2O[C@@H](n3ccc(=O)[nH]c3=O)C(O)C2O)[C@H](O)[C@@H]1O (stereo partly drawn),,ATCC607,,0.2 µg/mL
CCC(C)(C)C(=O)Oc1ccccc1C(=O)Nc1ncc([N+](=O)[O-])s1,agar dilution,MC^2155,,> 25 µM
NNC(=O)c1ccncc1,agar dilution,,,12.5 µg/mL
CC(C)=CCC/C(C)=C/COCC(=O)NC1C2CC3CC(C2)CC1C3 (stereo not drawn),,,,25 µg/mL
CO[C@H]1/C=C/O[C@@]2(C)Oc3c(C)c(O)c4c(O)c(c(/C=N/N5CCN(C)CC5)c(O)c4c3C2=O)NC(=O)/C(C)=C\C=C\[C@H](C)[C@H](O)[C@@H](C)[C@@H](O)[C@@H](C)[C@H](OC(C)=O)[C@@H]1C,broth dilution,ATCC607,,> 200 µg/mL
CNC(C)C1CCC(N)C(OC2C(N)CC(N)C(OC3OCC(C)(O)C(NC)C3O)C2O)O1 (stereo not drawn),broth dilution,,72 h,1 µg/mL
CC(C)=CCC/C(C)=C/CNCCCOC1C2CC3CC(C2)CC1C3 (stereo not drawn),,,,6.2 µg/mL
O=C(Nc1ccc2c(c1)OC(F)(F)O2)Nc1ccc(Cl)c(C(F)(F)F)c1,,MC2155,,6 µM
NNC(=O)c1ccncc1,,,,1 µg/mL
CC(C)=CCC/C(C)=C/CNCCOc1cccc2ccccc12,,,,12 µg/mL
Cc1ccc(-c2nc3ccc(C)cn3c2CC(=O)N(C)C)cc1,broth dilution,,,> 50 µM
NNC(=O)c1ccncc1,broth dilution,ATCC607,,> 200 µg/mL
C[C@@H]([C@H](N)C(=O)N[C@H](C(=O)O)[C@H]1O[C@@H](n2ccc(=O)[nH]c2=O)[C@H](O)[C@@H]1O)[C@H](O)c1ccc(O)cn1,resazurin,ATCC607,72 h,> 50 µg/mL
CC(C)=CCC/C(C)=C/CNCCOc1ccccc1,,,,12 µg/mL
